Source: ChEMBL document CHEMBL4689842, “EUbOPEN Chemogenomics Library wave 1” (2021)

Test system: HEK-293T
Test: Multiplex assay against HEK293T;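 for Population Tubulin-Different-Phenotype (%): share of the cells with healthy nuclei that show this phenotype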
Assay type: toxicity, cell-based
Settings: human
In short: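 Imaging took place on a CQ1 microscope at 37°C and 5% CO2 once compound had been added to live cells stained at seeding with Hoechst33342, BioTracker Green Microtubule Cytoskeleton Dye, MitoTracker Red and Annexin V Alexa Fluor 680. CellPathfinder machine-learning gating classed cells as Hoechst high-intensity objects or normal cells, classed normal cells as having healthy, pyknosed or fragmented nuclei, and classed pyknosed cells as mitotic or apoptotic. Tubulin, mitochondrial-mass and membrane-permeability phenotypes are per cents of the healthy-nucleus cells.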

[1] = 12 h, 1 µM, compound concentration 1 uM, replicate 1
[2] = 12 h, 1 µM, compound concentration 1 uM, replicate 2
[3] = 12 h, 10 µM, compound concentration 10 uM, replicate 1
[4] = 12 h, 10 µM, compound concentration 10 uM, replicate 2
[5] = 24 h, 1 µM, compound concentration 1 uM, replicate 1
[6] = 24 h, 1 µM, compound concentration 1 uM, replicate 2
[7] = 24 h, 10 µM, compound concentration 10 uM, replicate 1
[8] = 24 h, 10 µM, compound concentration 10 uM, replicate 2
[9] = 48 h, 1 µM, compound concentration 1 uM, replicate 1
[10] = 48 h, 1 µM, compound concentration 1 uM, replicate 2
[11] = 48 h, 10 µM, compound concentration 10 uM, replicate 1
[12] = 48 h, 10 µM, compound concentration 10 uM, replicate 2

## COC(=N)c1nc2ccc3ncnc(Nc4ccc(OC)cc4F)c3c2s1
[1]
  Population Apoptotic (%): 15%
  Population Fragmented Nuclei (%): 16%
  Population Healthy Nuclei (%): 53%
  Population Hoechst High Intensity Objects (%): 21%
  Population Membrane Permeable-Phenotype (%): 3%
  Population Mitochondria Different-Phenotype (%): 12%
  Population Mitotic Cells (%): 84%
  Population Normal (%): 78%
  Population Pyknosed Nuclei (%): 29%
  Population Tubulin-Different-Phenotype (%): 5%
  Total Cell Count: 546
[2]
  Population Apoptotic (%): 24%
  Population Fragmented Nuclei (%): 4%
  Population Healthy Nuclei (%): 87%
  Population Hoechst High Intensity Objects (%): 5%
  Population Membrane Permeable-Phenotype (%): 0%
  Population Mitochondria Different-Phenotype (%): 21%
  Population Mitotic Cells (%): 75%
  Population Normal (%): 94%
  Population Pyknosed Nuclei (%): 7%
  Population Tubulin-Different-Phenotype (%): 9%
  Total Cell Count: 1072
[3]
  Population Apoptotic (%): 19%
  Population Fragmented Nuclei (%): 10%
  Population Healthy Nuclei (%): 66%
  Population Hoechst High Intensity Objects (%): 10%
  Population Mitochondria Different-Phenotype (%): 6%
  Population Mitotic Cells (%): 80%
  Population Normal (%): 89%
  Population Pyknosed Nuclei (%): 22%
  Population Tubulin-Different-Phenotype (%): 4%
  Total Cell Count: 552
[4]
  Population Apoptotic (%): 4%
  Population Fragmented Nuclei (%): 6%
  Population Healthy Nuclei (%): 88%
  Population Hoechst High Intensity Objects (%): 3%
  Population Membrane Permeable-Phenotype (%): 2%
  Population Mitochondria Different-Phenotype (%): 8%
  Population Mitotic Cells (%): 95%
  Population Normal (%): 96%
  Population Pyknosed Nuclei (%): 5%
  Population Tubulin-Different-Phenotype (%): 6%
  Total Cell Count: 1236
[5]
  Population Apoptotic (%): 19%
  Population Fragmented Nuclei (%): 14%
  Population Healthy Nuclei (%): 71%
  Population Hoechst High Intensity Objects (%): 11%
  Population Membrane Permeable-Phenotype (%): 3%
  Population Mitochondria Different-Phenotype (%): 7%
  Population Mitotic Cells (%): 80%
  Population Normal (%): 88%
  Population Pyknosed Nuclei (%): 13%
  Population Tubulin-Different-Phenotype (%): 12%
  Total Cell Count: 573
[6]
  Population Apoptotic (%): 17%
  Population Healthy Nuclei (%): 82%
  Population Hoechst High Intensity Objects (%): 5%
  Population Mitochondria Different-Phenotype (%): 4%
  Population Mitotic Cells (%): 82%
  Population Normal (%): 94%
  Population Pyknosed Nuclei (%): 2%
  Population Tubulin-Different-Phenotype (%): 19%
  Total Cell Count: 1668
[7]
  Population Apoptotic (%): 16%
  Population Fragmented Nuclei (%): 9%
  Population Healthy Nuclei (%): 82%
  Population Hoechst High Intensity Objects (%): 8%
  Population Membrane Permeable-Phenotype (%): 7%
  Population Mitochondria Different-Phenotype (%): 2%
  Population Mitotic Cells (%): 83%
  Population Normal (%): 91%
  Population Pyknosed Nuclei (%): 8%
  Population Tubulin-Different-Phenotype (%): 8%
  Total Cell Count: 657
[8]
  Population Apoptotic (%): 4%
  Population Fragmented Nuclei (%): 20%
  Population Healthy Nuclei (%): 77%
  Population Hoechst High Intensity Objects (%): 3%
  Population Membrane Permeable-Phenotype (%): 4%
  Population Mitotic Cells (%): 95%
  Population Normal (%): 96%
  Population Pyknosed Nuclei (%): 2%
  Population Tubulin-Different-Phenotype (%): 5%
  Total Cell Count: 2058

## CN1C2CCC1CC(OC(c1ccc(F)cc1)c1ccc(F)cc1)C2.Cl (stereo not given)
[1]
  Population Apoptotic (%): 50%
  Population Fragmented Nuclei (%): 12%
  Population Healthy Nuclei (%): 27%
  Population Hoechst High Intensity Objects (%): 12%
  Population Membrane Permeable-Phenotype (%): 2%
  Population Mitochondria Different-Phenotype (%): 84%
  Population Mitotic Cells (%): 50%
  Population Normal (%): 87%
  Population Pyknosed Nuclei (%): 60%
  Population Tubulin-Different-Phenotype (%): 58%
  Total Cell Count: 303
[2]
  Population Apoptotic (%): 18%
  Population Fragmented Nuclei (%): 2%
  Population Healthy Nuclei (%): 43%
  Population Hoechst High Intensity Objects (%): 3%
  Population Membrane Permeable-Phenotype (%): 18%
  Population Mitochondria Different-Phenotype (%): 35%
  Population Mitotic Cells (%): 81%
  Population Normal (%): 96%
  Population Pyknosed Nuclei (%): 54%
  Population Tubulin-Different-Phenotype (%): 56%
  Total Cell Count: 252
[3]
  Population Apoptotic (%): 80%
  Population Fragmented Nuclei (%): 9%
  Population Healthy Nuclei (%): 25%
  Population Hoechst High Intensity Objects (%): 13%
  Population Membrane Permeable-Phenotype (%): 1%
  Population Mitochondria Different-Phenotype (%): 100%
  Population Mitotic Cells (%): 19%
  Population Normal (%): 86%
  Population Pyknosed Nuclei (%): 65%
  Population Tubulin-Different-Phenotype (%): 98%
  Total Cell Count: 280
[4]
  Population Apoptotic (%): 63%
  Population Fragmented Nuclei (%): 3%
  Population Healthy Nuclei (%): 21%
  Population Hoechst High Intensity Objects (%): 6%
  Population Membrane Permeable-Phenotype (%): 2%
  Population Mitochondria Different-Phenotype (%): 92%
  Population Mitotic Cells (%): 36%
  Population Normal (%): 93%
  Population Pyknosed Nuclei (%): 74%
  Population Tubulin-Different-Phenotype (%): 95%
  Total Cell Count: 201
[5]
  Population Apoptotic (%): 48%
  Population Fragmented Nuclei (%): 15%
  Population Healthy Nuclei (%): 19%
  Population Hoechst High Intensity Objects (%): 14%
  Population Membrane Permeable-Phenotype (%): 10%
  Population Mitochondria Different-Phenotype (%): 76%
  Population Mitotic Cells (%): 51%
  Population Normal (%): 85%
  Population Pyknosed Nuclei (%): 64%
  Total Cell Count: 295
[6]
  Population Apoptotic (%): 22%
  Population Fragmented Nuclei (%): 4%
  Population Healthy Nuclei (%): 49%
  Population Hoechst High Intensity Objects (%): 1%
  Population Membrane Permeable-Phenotype (%): 12%
  Population Mitochondria Different-Phenotype (%): 35%
  Population Mitotic Cells (%): 77%
  Population Normal (%): 98%
  Population Pyknosed Nuclei (%): 46%
  Population Tubulin-Different-Phenotype (%): 64%
  Total Cell Count: 305
[7]
  Population Apoptotic (%): 79%
  Population Fragmented Nuclei (%): 16%
  Population Healthy Nuclei (%): 13%
  Population Hoechst High Intensity Objects (%): 20%
  Population Membrane Permeable-Phenotype (%): 3%
  Population Mitochondria Different-Phenotype (%): 100%
  Population Mitotic Cells (%): 20%
  Population Normal (%): 79%
  Population Pyknosed Nuclei (%): 70%
  Population Tubulin-Different-Phenotype (%): 96%
  Total Cell Count: 292
[8]
  Population Apoptotic (%): 88%
  Population Fragmented Nuclei (%): 3%
  Population Healthy Nuclei (%): 28%
  Population Hoechst High Intensity Objects (%): 7%
  Population Membrane Permeable-Phenotype (%): 1%
  Population Mitochondria Different-Phenotype (%): 96%
  Population Mitotic Cells (%): 11%
  Population Normal (%): 92%
  Population Pyknosed Nuclei (%): 67%
  Population Tubulin-Different-Phenotype (%): 86%
  Total Cell Count: 190
[9]
  Population Apoptotic (%): 47%
  Population Fragmented Nuclei (%): 20%
  Population Healthy Nuclei (%): 21%
  Population Hoechst High Intensity Objects (%): 19%
  Population Membrane Permeable-Phenotype (%): 7%
  Population Mitochondria Different-Phenotype (%): 53%
  Population Mitotic Cells (%): 52%
  Population Normal (%): 80%
  Population Pyknosed Nuclei (%): 58%
  Population Tubulin-Different-Phenotype (%): 67%
  Total Cell Count: 329
[10]
  Population Apoptotic (%): 11%
  Population Fragmented Nuclei (%): 4%
  Population Healthy Nuclei (%): 77%
  Population Hoechst High Intensity Objects (%): 2%
  Population Membrane Permeable-Phenotype (%): 15%
  Population Mitochondria Different-Phenotype (%): 15%
  Population Mitotic Cells (%): 89%
  Population Normal (%): 97%
  Population Pyknosed Nuclei (%): 18%
  Population Tubulin-Different-Phenotype (%): 52%
  Total Cell Count: 565
[11]
  Population Apoptotic (%): 78%
  Population Fragmented Nuclei (%): 21%
  Population Healthy Nuclei (%): 8%
  Population Hoechst High Intensity Objects (%): 21%
  Population Membrane Permeable-Phenotype (%): 0%
  Population Mitochondria Different-Phenotype (%): 100%
  Population Mitotic Cells (%): 21%
  Population Normal (%): 78%
  Population Pyknosed Nuclei (%): 69%
  Population Tubulin-Different-Phenotype (%): 95%
  Total Cell Count: 285
[12]
  Population Apoptotic (%): 75%
  Population Fragmented Nuclei (%): 9%
  Population Healthy Nuclei (%): 55%
  Population Hoechst High Intensity Objects (%): 10%
  Population Membrane Permeable-Phenotype (%): 1%
  Population Mitochondria Different-Phenotype (%): 96%
  Population Mitotic Cells (%): 24%
  Population Normal (%): 89%
  Population Pyknosed Nuclei (%): 34%
  Population Tubulin-Different-Phenotype (%): 85%
  Total Cell Count: 207
